Activity calls are given as the source filed them. No cut-off for these calls is given here.
Columns and labels:
[1] = system: Plasmodium berghei; assay: Antimalarial activity against Plasmodium berghei infected in mouse assessed as change in mean survival time at 20 mg/kg, sc by Rane test; format: functional; settings: route subcutaneous
In short: (§1)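 Mice were infected with P. berghei 3 days before drug. The compound was usually given subcutaneously in sesame or peanut oil at 20 to 640 mg/kg. Activity was read as the extension of mean survival time (ΔMST, days) of treated mice over infected controls.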

[2] = system: Plasmodium berghei; assay: Antimalarial activity against Plasmodium berghei infected in mouse assessed as change in mean survival time at 40 mg/kg, sc by Rane test; format: functional; settings: route subcutaneous; in short: as §1
[3] = system: Plasmodium berghei; assay: Antimalarial activity against Plasmodium berghei infected in mouse assessed as change in mean survival time at 80 mg/kg, sc by Rane test; format: functional; settings: route subcutaneous; in short: as §1
[4] = system: Plasmodium berghei; assay: Antimalarial activity against Plasmodium berghei infected in mouse assessed as disease cure at 160 mg/kg, sc by Rane test; format: functional, organism-based; parameters: dose 160 mg/kg
[5] = system: Plasmodium berghei; assay: Antimalarial activity against Plasmodium berghei infected in mouse assessed as disease cure at 320 mg/kg, sc by Rane test; format: functional, organism-based; parameters: dose 320 mg/kg
[6] = system: Plasmodium berghei; assay: Antimalarial activity against Plasmodium berghei infected in mouse assessed as disease cure at 640 mg/kg, sc by Rane test; format: functional, organism-based; parameters: dose 640 mg/kg
[7] = system: Mus musculus; assay: Toxicity in mouse infected with Plasmodium berghei assessed as animal death at 640 mg/kg, sc; format: organism-based; parameters: dose 640 mg/kg, route subcutaneous; settings: in vivo
[8] = system: Plasmodium cynomolgi; assay: Antimalarial activity against Plasmodium cynomolgi infected in rhesus monkey at 0.50 mg/kg administered daily for 7 days; format: functional, organism-based; parameters: dose 0.5 mg/kg
[9] = system: Plasmodium cynomolgi; assay: Antimalarial activity against Plasmodium cynomolgi infected in rhesus monkey assessed as disease cure at 1 mg/kg administered daily for 7 days; format: functional, organism-based; parameters: dose 1 mg/kg
In short: (§2)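 Rhesus monkeys infected with P. cynomolgi, dosed once daily for 7 days at each listed mg/kg level. Cures were recorded as the number of monkeys cured over the number treated.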

[10] = system: Mus musculus; assay: Toxicity in mouse infected with Plasmodium berghei assessed as animal death at 160 mg/kg, sc; format: organism-based; parameters: dose 160 mg/kg, route subcutaneous; settings: in vivo
[11] = system: Mus musculus; assay: Toxicity in mouse infected with Plasmodium berghei assessed as animal death at 320 mg/kg, sc; format: organism-based; parameters: dose 320 mg/kg, route subcutaneous; settings: in vivo
[12] = system: Plasmodium cynomolgi; assay: Antimalarial activity against Plasmodium cynomolgi infected in rhesus monkey at 0.25 mg/kg administered daily for 7 days; format: functional, organism-based; parameters: dose 0.25 mg/kg; in short: as §2
[13] = system: Plasmodium berghei; assay: Antimalarial activity against Plasmodium berghei infected in mouse assessed as change in mean survival time at 160 mg/kg, sc by Rane test; format: functional; settings: route subcutaneous; in short: as §1
[14] = system: Plasmodium berghei; assay: Antimalarial activity against Plasmodium berghei infected in mouse assessed as change in mean survival time at 320 mg/kg, sc by Rane test; format: functional; settings: route subcutaneous; in short: as §1
[15] = system: Plasmodium cynomolgi; assay: Antimalarial activity against Plasmodium cynomolgi infected in rhesus monkey assessed as disease cure at 0.5 mg/kg administered daily for 7 days; format: functional, organism-based; parameters: dose 0.5 mg/kg; in short: as §2
[16] = system: Plasmodium berghei; assay: Antimalarial activity against Plasmodium berghei infected in mouse assessed as change in mean survival time at 640 mg/kg, sc by Rane test; format: functional; settings: route subcutaneous; in short: as §1
[17] = system: Plasmodium cynomolgi; assay: Antimalarial activity against Plasmodium cynomolgi infected in rhesus monkey at 1 mg/kg administered daily for 7 days; format: functional, organism-based; parameters: dose 1 mg/kg

Structure (SMILES)	MST [1] [days]	MST [2] [days]	MST [3] [days]	Activity [4]	Activity [5]	Activity [6]	Activity [7]	Activity [8]	Activity [9]	Activity [10]	Activity [11]	Activity [12]	MST [13] [days]	MST [14] [days]	Activity [15]	MST [16] [days]	Activity [17]
COc1cc(NC(C)CCCCN)c2nccc(C)c2c1.O=P(O)(O)O (centres undefined)	5.8	7	10.4	Active	Active	Active	Non-toxic	inactive	Active	–	–	–	–	–	–	–	–
COc1cc(NC(C)CCCN)c2ncccc2c1 (centres undefined) [PRIMAQUINE]	–	5	9.4	–	–	–	Toxic	–	Active	Toxic	Toxic	inactive	–	–	–	–	–
COc1cc(NC(C)CCCN)c2nccc(C)c2c1 (centres undefined)	–	–	5.5	–	–	Active	Toxic	–	Active	–	–	–	9	10.1	Active	–	–
COc1cc(NCCCN)c2nccc(C)c2c1.Cl	–	–	–	–	–	–	Toxic	–	–	–	–	inactive	3.9	5.5	–	–	–
COc1cc(NC(C)CCCN)c2nccc(SC)c2c1 (centres undefined)	0.1	0.1	1.3	–	inactive	inactive	–	–	–	–	–	–	3.5	6.7	–	8.1	inactive
COc1cc([N+](=O)[O-])c2nccc(Oc3ccc(Cl)cc3)c2c1	3.5	6.1	10.1	Active	Active	Active	Non-toxic	–	–	–	–	–	–	–	–	–	inactive
